This is an account of results in ChEMBL document CHEMBL1123063, “Mechanism-based inactivation of N-arylhydroxamic acid N,O-acyltransferase by 7-substituted-N-hydroxy-2-acetamidofluorenes” (J Med Chem, 1985).

Each structure is given as a SMILES string.

The subject of series [1] is N-arylhydroxamic acid N,O-acyltransferase (Mesocricetus auratus). Briefly: Percent protection from inactivation of AHAT was determined using guanosine phosphate.
Series [2] shares this test system. The series can be described thus: Percent protection from inactivation of AHAT was determined using L-cysteine.
Series [3] can be described thus: Apparent dissociation (binding) rate constant was evaluated. Format: ADME. The essentials: (§1)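 Partially purified hamster hepatic AHAT was preincubated at 37 °C in pyrophosphate buffer pH 7, 1 mM DTT, KCl, with five inactivator concentrations (0.005–1.0 mM final) for five preincubation periods (1–15 min). Remaining AAB transacetylation activity was then assayed. kobsd came from semilog plots of percent remaining activity vs. time. k_i and K_D came from double-reciprocal plots of kobsd vs. concentration. Three experiments, each in triplicate.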

Series [4] is described as follows: Apparent inactivation rate constant was evaluated. The essentials: as §1
Another series has as its system Hamster. The series can be described thus: Activity measured as 4-aminoazobenzene (AAB) transacetylation rate with partially purified hamster hepatic enzyme. Type of series: ADME. Particulars: cricetinae, in vitro. Put shortly:
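Hamster liver (male golden Syrian) 105000g supernatant, ammonium sulfate-fractionated (two- to three-fold), in 0.05 M sodium pyrophosphate pH 7, 1 mM DTT with KCl. 2-min 37 °C equilibration, then hydroxamic acid plus AAB added. Final: 1.0 mM donor, 0.15 mM AAB, 1.0 mg/mL protein, 2.0 min (exceptions: 0.5–0.6 mM donor, 3.5 min). TCA/EtOH stop, A497. Mean ± SE, N = 15–30.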

A short description of series [5]: Ratio of apparent inactivation rate constant to apparent dissociation (binding) rate constant was determined.
Series [6] concerns N-arylhydroxamic acid N,O-acyltransferase (Mesocricetus auratus). Briefly: Percent protection from inactivation of AHAT was determined using glutathione.
The test system is the same in series [7]. The series can be described thus: Percent protection from inactivation of AHAT was determined using L-methionine.
Series [8] shares this test system. Briefly: Percent protection from inactivation of AHAT was determined using t-RNA.
The test system of series [9] is Cricetinae gen. sp. The series can be described thus: Percent protection from inactivation of AHAT was determined using L-methionine. Format: functional, Cricetulus griseus. Further details: concentration or dose not given beside the values. The essentials:
(§2)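 Run as in the inactivation kinetics: hamster hepatic AHAT was preincubated at 37 °C with a saturating inactivator concentration for 2–20 min (to maximal inactivation). Nucleophile was present at 10 mM (L-cysteine, L-methionine, glutathione, guanosine phosphate) or tRNA at 1 mg/mL. Remaining AAB transacetylation activity was then measured. Protection = percent remaining activity with minus without nucleophile. Mean ± SE of three experiments.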

For series [10], the system named is Cricetinae gen. sp. The series can be described thus: Percent protection from inactivation of AHAT was determined using L-cysteine. Format: functional, Cricetulus griseus. The arrangement: concentration or dose not given beside the values. Put shortly:
as §2

Series [11] relates to Cricetinae gen. sp. The series can be described thus: Percent protection from inactivation of AHAT was determined using t-RNA. Type of series: functional, Cricetulus griseus. The arrangement: concentration or dose not given beside the values. The essentials:
as §2

For series [12], the system named is Cricetinae gen. sp. The series can be described thus: Percent protection from inactivation of AHAT was determined using guanosine phosphate. Format: functional, Cricetulus griseus. The arrangement: concentration or dose not given beside the values. The essentials: as §2
Series [13] deals with Cricetinae gen. sp. The series can be described thus: Percent protection from inactivation of AHAT was determined using glutathione. Further details: concentration or dose not given beside the values. Type of series: functional, Cricetulus griseus. The essentials:
as §2

Consider `CCOc1ccc2c(c1)Cc1cc(N(O)C(C)=O)ccc1-2`, for which the Protection in series [1] amounted to 21.3%; in series [2], 34.2%; in [6], 39.4%; in [7], 43.3%; in series [8] it was 19.2%. The Kd in series [3] came to 3.8 µM. Also, in [4], the inactivation rate constant (kinact) (in general, the maximal first-order rate at which the target is inactivated) was 0.67 min⁻¹. The compound also displayed a Rate in the series on Hamster of 9.6 nmol/mg/min. For the same compound, the kinact/KI (commonly the maximal inactivation rate divided by the concentration that gives half of it) in [5] worked out at 2940 M⁻¹ s⁻¹.

As for `CCCCOc1ccc2c(c1)Cc1cc(N(O)C(C)=O)ccc1-2`, the Kd in series [3] was 5.7 µM. Further, in [4], the kinact was determined as 0.58 min⁻¹. The compound further showed a Rate in the series on Hamster of 4.6 nmol/mg/min. Also, the Protection was 8.1% in the series with Cricetinae gen. sp. [9]; 9.3% in the series with Cricetinae gen. sp. [10]; 18% in the series with Cricetinae gen. sp. [11]; 18.9% in the series on Cricetinae gen. sp. [12]; 6% in the series on Cricetinae gen. sp. [13]. In series [5], the second-order inactivation constant (kinact/KI) was 1690 M⁻¹ s⁻¹.

Consider `COc1ccc2c(c1)Cc1cc(N(O)C(C)=O)ccc1-2`, for which the Kd in [3] is 35.1 µM. Moreover, the inactivation rate constant (kinact) in series [4] is 3.73 min⁻¹. This compound also returned a Rate in the series with Hamster of 10.9 nmol/mg/min. Further, the Protection was found to be 28.3% in the series with Cricetinae gen. sp. [9]; 47.6% in the series on Cricetinae gen. sp. [10]; 32.2% with Cricetinae gen. sp. [11]; 54.9% with Cricetinae gen. sp. [12]; 46.1% in the series on Cricetinae gen. sp. [13]. Further, in series [5], the second-order inactivation constant (kinact/KI) was 1770 M⁻¹ s⁻¹.

In the case of `CC(=O)N(O)c1ccc2c(c1)Cc1cc(C#N)ccc1-2`, the Kd in [3] came to 40 µM. In series [4], the kinact stood at 0.09 min⁻¹. The compound further registered a Rate in the series on Hamster of 16.5 nmol/mg/min. In addition, the Protection in the series with Cricetinae gen. sp. [9] was 8%; with Cricetinae gen. sp. [10], 35.9%; in the series on Cricetinae gen. sp. [11], 2.9%; in the series on Cricetinae gen. sp. [12], 5.9%; in the series with Cricetinae gen. sp. [13], 30.5%. Further, the kinact/KI in series [5] amounted to 37.5 M⁻¹ s⁻¹.

For `CC(=O)c1ccc2c(c1)Cc1cc(N(O)C(C)=O)ccc1-2`, the Kd in series [3] was found to be 0.4 µM. Besides, in [4], the maximal inactivation rate constant (kinact) stood at 0.25 min⁻¹. Also, the Rate in the series with Hamster stood at 13.7 nmol/mg/min. For the same compound, the Protection came to 0.3% with Cricetinae gen. sp. [9]; 32.4% in the series with Cricetinae gen. sp. [10]; 8.3% with Cricetinae gen. sp. [11]; 1.4% with Cricetinae gen. sp. [12]; 26.3% with Cricetinae gen. sp. [13]. Besides, in series [5], the kinact/KI worked out at 10400 M⁻¹ s⁻¹.

For `CC(=O)N(O)c1ccc2c(c1)Cc1cc(I)ccc1-2`, the Kd in series [3] was 0.4 µM. For the same compound, the kinact in [4] is 0.07 min⁻¹. This compound registered a Rate with Hamster of 5.3 nmol/mg/min. Besides, the second-order inactivation constant (kinact/KI) in series [5] worked out at 2900 M⁻¹ s⁻¹.

Consider `CC(=O)N(O)c1ccc2c(c1)Cc1cc(F)ccc1-2`, for which the Kd in series [3] was 129 µM. Moreover, the inactivation rate constant (kinact) in series [4] came to 2.59 min⁻¹. In addition, the Rate in the series with Hamster turned out to be 26.8 nmol/mg/min. Moreover, the Protection in the series on Cricetinae gen. sp. [9] is on record as 38.2%; in the series on Cricetinae gen. sp. [10], 54.5%; in the series on Cricetinae gen. sp. [11], 17.6%; in the series with Cricetinae gen. sp. [12], 58.4%; in the series with Cricetinae gen. sp. [13], 55.2%. For the same compound, the kinact/KI in series [5] stood at 334 M⁻¹ s⁻¹.

Regarding `CC(=O)N(O)c1ccc2c(c1)Cc1cc(Cl)ccc1-2`, the Kd in [3] stood at 48.8 µM. In series [4], the kinact amounted to 0.76 min⁻¹. For the same compound, in the series on Hamster, the Rate came out at 20.1 nmol/mg/min. Besides, the kinact/KI in [5] came out at 258 M⁻¹ s⁻¹.

In the case of `CC(=O)N(O)c1ccc2c(c1)Cc1cc(Br)ccc1-2`, in [3], the Kd stood at 5.9 µM. Further, the kinact in series [4] was determined as 0.22 min⁻¹. The compound also gave a Rate in the series with Hamster of 20.5 nmol/mg/min. Further, the Protection in the series on Cricetinae gen. sp. [9] is 6.6%; in the series with Cricetinae gen. sp. [10] it was 31.1%; in the series on Cricetinae gen. sp. [11], 0%; in the series on Cricetinae gen. sp. [12], 26.9%; in the series on Cricetinae gen. sp. [13] it was 34.7%. The second-order inactivation constant (kinact/KI) in [5] turned out to be 620 M⁻¹ s⁻¹.

For `CC(=O)N(O)c1ccc2c(c1)Cc1ccccc1-2`, in series [3], the Kd amounted to 88.8 µM. In addition, in series [4], the maximal inactivation rate constant (kinact) came out at 1.95 min⁻¹. The Rate in the series on Hamster amounted to 20.9 nmol/mg/min. For the same compound, the Protection in the series on Cricetinae gen. sp. [9] came out at 23.1%; in the series with Cricetinae gen. sp. [10], 39.1%; in the series with Cricetinae gen. sp. [11], 1.9%; with Cricetinae gen. sp. [12] it was 34.9%; in the series with Cricetinae gen. sp. [13], 15.7%. For the same compound, the kinact/KI in series [5] came out at 360 M⁻¹ s⁻¹.
